Screening results: PubChem BioAssay, several laboratories
Hits are enriched below; roughly 3.4% of the tested compounds scored in any of these assays.
HTR2A ag – mouse HTR2A agonism via beta-arrestin recruitment; hit rate 0.66% among 360,000; P35363; activation, % at 7.6 µM; CHO-K1 mHTR2A beta-arrestin complementation, luminescence; percent of 30 µM serotonin response; AID 624169;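 active = activation above a run cutoff, the mean activation of all tested compounds plus 3 SD, cut at about 14% in these data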;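 note: 0% = plate median of compound wells and 100% = 30 µM serotonin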
TMEM16A inh – inhibitors of mouse TMEM16A calcium-activated chloride channel | HEK293 TMEM16A/YFP iodide influx fluorescence, ionomycin | normalized B-score (activity score, 25-100; higher = stronger inhibition) at 10 µM | hit rate 1.2% among 310,000 | AID 588511;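 active = ratio plate-corrected score three or more library SD toward inhibition, starting fluorescence score within five deviations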;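 note: score derived from kinetic fluorescence span divided by baseline fluorescence per well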
MIN6 prolif – MIN6 beta-cell proliferation induction; MIN6 cells proliferation, ATPlite luminescence, 48 h; cells starved in 0.2% serum; 100% = growth in 10% serum; proliferation, % at 10 µM; hit rate 0.29% among 330,000; AID 2380;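 active = compounds whose signal lies at least 3.5 SD above the mean of all wells on their plate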;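 note: 0% = DMSO-treated cells in low-serum medium and 100% = 10% serum control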
ANO1 activ – activates or potentiates the mouse TMEM16A chloride channel | Q8BHY3 | HEK293 TMEM16A/YFP-H148Q/I152L, iodide quench fluorescence; hits give low values | B-score at 10 µM | hit rate 0.3% among 340,000 | AID 623877;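 active = fluorescence-ratio B-score plate-corrected deviation score at least 3 library SD below zero, with starting fluorescence score within 5 deviations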;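 note: channel opened by trigger with iodide after compound preincubation; score built on the fluorescence ratio of max minus min over baseline; more negative score means more quench and so TMEM16A activation or potentiation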
MC4R antag cAMP – human MC4R antagonism in cAMP assay. P32245. MC4R-expressing cells, MTII-stimulated cAMP, LANCE TR-FRET. inhibition, % at 6.5 µM. hit rate 0.48% among 360,000;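 active = inhibition above its plate's cutoff, the mean of tested wells on that plate plus 3 SD, cut at about 29% in these data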;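 note: 0% = Melanotan II alone and 100% = Melanotan II plus saturating MCL0020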
Target sequence (P32245 whole entry, looked up): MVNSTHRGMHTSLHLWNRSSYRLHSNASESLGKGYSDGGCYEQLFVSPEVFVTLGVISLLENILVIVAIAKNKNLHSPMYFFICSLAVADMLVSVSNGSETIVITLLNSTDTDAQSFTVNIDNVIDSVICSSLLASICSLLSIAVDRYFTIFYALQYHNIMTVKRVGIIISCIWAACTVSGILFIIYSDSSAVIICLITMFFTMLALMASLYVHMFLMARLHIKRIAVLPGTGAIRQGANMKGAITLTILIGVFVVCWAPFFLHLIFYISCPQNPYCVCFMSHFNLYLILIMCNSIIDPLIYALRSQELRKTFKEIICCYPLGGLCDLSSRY
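System – human MC4R-expressing U2OS cells · Also added – Melanotan II · Dosing – one concentration, 6.5 µM nominal · Timing – 30-min compound, 1-h challenge, 1-h detection, room temperature · Measured by – Eu-cAMP/anti-cAMP TR-FRET, emission 671 nm · Replicates – singlicate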
MC4R ag barr – activates human MC4R beta-arrestin recruitment. hit rate 0.98% among 360,000. P32245. AID 540308. U2OS MC4R beta-arrestin complementation, luminescence; percent of melanotan II response, DMSO zero. activation, % at 8.9 µM;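 active = activation above a per-plate cutoff, the mean activation of sample wells on that plate plus 3 SD, cut at about 8% in these data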
TMEM16A reconf – re-confirmation of mouse TMEM16A chloride channel inhibitors. hit rate 39% among 2,300. inhibition, % at 10 µM. shares compounds with TMEM16A inh. HEK293 TMEM16A/YFP-H148Q, iodide quench fluorescence; ionomycin added to raise cell calcium;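 active = mean duplicate percent inhibition, scaled so buffer wells are 0 and the reference blocker 100, over three buffer SD above buffer mean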
TMEM16A Ca cntr – calcium mobilization counter-screen hit for TMEM16A inhibitor series | shares compounds with TMEM16A inh | TMEM16A/YFP HEK293, Fluo4 calcium mobilization | calcium response (% of ionomycin), % at 10 µM | hit rate 2% among 2,300 | AID 652231;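 active = duplicate-averaged calcium signal over 20% of the ionomycin maximum, relative to buffer baseline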;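 note: each well's signal is peak minus trough fluorescence divided by its pre-addition baseline; 0% = buffer wells and 100% = ionomycin wells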
YFP-HEK293 quench – counter-screen for TMEM16A inhibitors: effect in parental YFP-HEK293 cells. shares compounds with TMEM16A inh. iodide YFP quench, ionomycin. YFP ratio F(max-min)/F0 at 10 µM. 2,300 tested, under 10 active;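 active = yellow fluorescent protein signal ratio exceeding the buffer control mean by over 5 SD of those controls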;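 note: ratio is mean of duplicate wells from kinetic YFP trace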
ClC-1 inh – blocks the rat ClC-1 voltage-dependent chloride channel; shares compounds with TMEM16A inh; CHO ClC-1-YFP, iodide influx fluorescence quench; iodide control reads 0, buffer control 100; ratio percent, % at 10 µM; 2,300 tested, under 10 active;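 active = duplicate-mean ratio percent above the mean of iodide-only control wells, which defines zero, plus 5 of their SD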;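 note: higher percent means stronger block of ClC-1 iodide influx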
The depositor's hits bear a star; i = inactive; x = no result shown.

SMILES	HTR2A ag	TMEM16A inh	MIN6 prolif	ANO1 activ	MC4R antag cAMP	MC4R ag barr	TMEM16A reconf	TMEM16A Ca cntr	YFP-HEK293 quench	ClC-1 inh
O=C(NC1CCC(Oc2ccc(C(=O)O)cc2)CC1)NC12CC3CC(CC(C3)C1)C2 (centres undefined)	-2	x	0	i	4	-1	x	x	x	x
O/N=C/c1cccc[n+]1CCCCCC[n+]1ccccc1/C=N/O	2	i	2	i	-3	-1	x	x	x	x
CCCCn1nnnc1C(c1cc2ccccc2o1)N1CCN(c2ncccc2C#N)CC1 (centres undefined)	2	x	x	x	x	x	x	x	x	x
COc1ccc(OC)c(-c2cc(C3CCN(c4cc(Cl)nc(N)n4)CC3)[nH]n2)c1	7	100*	-5	i	7	-1	i	i	-1.2	-20
Cn1c(=O)c2c(nc(N3CCCCCC3)n2Cc2cccc3ccccc23)n(C)c1=O	-2	100*	-3	i	2	-2	i	i	-0.97	-8
CCOC(=O)N1CCc2c(sc(NC(C)=O)c2C(N)=O)C1	-2	i	-2	i	9	-1	i	i	-1.1	-8
O=C1CCC2c3[nH]c4ccccc4c3CCN12 (centres undefined)	-2	x	x	x	-3	-2	x	x	x	x
Cc1cc(Cl)cc2c1NC(=O)[C@]21[C@@H]2C(=O)N(Cc3ccccc3)C(=O)[C@@H]2[C@@H]2CCCN21	3	25*	-4	i	6	1	i	i	-1.2	-4
COC(=O)c1cn(CCOc2ccccc2OC)c2ccccc12	-5	25*	0	i	8	3	i	i	-0.92	-18
CN1CCC(N(C)C(=O)c2ccc(Cl)c(S(=O)(=O)N3CCOCC3)c2)CC1	-3	x	0	i	8	-5	x	x	x	x
COc1ccc(C(=O)N/N=C/c2ccc(N(C)c3ccccc3)cc2)cc1	-6	25*	-3	i	4	1	i	i	-1.1	2
CCCOC(=O)/C(C(N)=NCc1ccccc1)=C(\O)OCCC	-3	100*	-4	i	8	1	i	i	-0.87	-10
Cc1c(C(=O)Nc2nc3ccccc3[nH]2)oc2ccccc12	0	i	0	i	6	-5	x	x	x	x
Cc1ccc(CNC(=O)CN2C(=O)c3ccccc3S2(=O)=O)cc1	1	i	2	i	11	0	x	x	x	x
CCN(C(=S)NCc1ccccc1)c1cccc2ccccc12	-2	25*	-3	i	17	0	i	i	-1.2	-8
CC(C)CC(=O)c1c[nH]c(C(=O)NCCCN2CCOCC2)c1	-2	25*	2	i	2	-2	i	i	-0.99	-10
Cc1ccc(OCCNCc2ccccc2)c(C)c1	-1	i	-3	i	3	2	x	x	x	x
COc1cccc(-c2oc3c(c2-c2ccc(Br)nc2)C(O)CCC3)c1 (centres undefined)	-3	x	x	x	x	x	x	x	x	x
CCOC(=O)CNC(=O)CSc1nnc(-c2cccc(C)c2)n1-c1ccc(OC)cc1	0	i	-1	i	17	-3	x	x	x	x
CCOc1ccc(C(=O)Nc2cc(C)ccn2)cc1	-1	i	-5	i	12	-3	x	x	x	x
Cc1ccc(OC2CCN(C(=O)[C@H]3O[C@@H](n4cnc5c(N)ncnc54)[C@H](O)[C@@H]3O)CC2)cc1	-5	x	x	x	x	x	x	x	x	x
C[C@H](c1ccccc1)N1C[C@@H](COCc2ccccc2)Oc2cc(N3CC[C@@H](N(C)C)C3)ccc2S1(=O)=O	-2	x	x	x	x	x	x	x	x	x
CCOc1ccc(/C=C(\C#N)C(=O)Nc2cccnc2)cc1	0	i	1	i	2	-1	x	x	x	x
O=C(NCc1ccco1)C1CCN(C(=O)c2ccc(Cl)cc2)CC1	5	x	-2	i	-1	0	x	x	x	x
COC(=O)c1cc(-c2ccc(S(=O)(=O)N3CCCC3)cc2)c(C(F)(F)F)s1	-1	25*	-2	i	2	0	i	i	-1.2	-18
SMILES	HTR2A ag	TMEM16A inh	MIN6 prolif	ANO1 activ	MC4R antag cAMP	MC4R ag barr	TMEM16A reconf	TMEM16A Ca cntr	YFP-HEK293 quench	ClC-1 inh
O=C1CC(C(=O)Nc2ccccc2)N=C(N2CCCCC2)N1 (centres undefined)	6	i	2	i	11	-2	i	i	-1.1	-5
O=C1CC(c2ccccc2)c2ccc(O)cc2O1 (centres undefined)	-2	25*	0	i	6	2	i	i	-1.1	7
CC1(C)CC(=O)C=C(c2ccc(-c3cnc4ccccc4c3)cc2)C1=O	5	x	x	x	-5	0	x	x	x	x
Cc1nnc(N2C(=O)C(=O)/C(=C(\O)c3ccc4c(c3)CC(C)O4)C2c2ccccc2)s1 (centres undefined)	-4	i	8	i	13	-1	x	x	x	x
CCc1noc(C)c1C(=O)Nc1nc(-c2ccc(NC(C)=O)cc2)cs1	6	i	0	i	4	-1	x	x	x	x
OCCNc1c2ccccc2nc2c(F)c(F)c(F)c(F)c12	1	i	x	i	-27	0	i	i	-1.3	2
N#Cc1c(NC(=O)Cn2c(=O)oc3ccccc32)oc(-c2ccccc2)c1-c1ccccc1	-5	25*	-6	i	4	-2	28%*	i	-0.94	-12
O=C(COC(=O)C1CC2CCCC(C1)C2=O)Nc1ccccc1 (centres undefined)	3	x	1	i	7	-2	x	x	x	x
CC1=NN(C(=O)c2ccc(Br)cc2)C(O)(C(F)(F)OC(F)(F)F)C1 (centres undefined)	-1	100*	-4	i	-3	-1	29%*	i	-0.97	-21
CCOC(=O)c1sc2nc(C)nc(NCc3ccc(F)cc3)c2c1C	4	100*	-4	i	5	6	i	i	-1.1	-13
